According to ChEMBL document CHEMBL1667802, “1H-imidazo[4,5-c]pyridine-4-carbonitrile as cathepsin S inhibitors: separation of desired cellular activity from undesired tissue accumulation through optimization of basic nitrogen pka” (Bioorg Med Chem Lett, 2011):

System: Plasma
Assay: Drug level in C57BI/6 mouse plasma at 30 mg/kg, po
Assay type: ADME, organism-based
Design: dose 30 mg/kg, route oral
Settings: in vivo
`Cn1cnc2c(C#N)nc(-c3ccc(OCCC4CCN(Cc5ncco5)CC4)c(C(F)(F)F)c3)cc21` showed a concentration of 6.61 µM. Compound `Cc1nnc(CN2CCC(CCOc3ccc(-c4cc5c(ncn5C)c(C#N)n4)cc3C(F)(F)F)CC2)o1` has a concentration of 6.37 µM. Compound `Cc1noc(CN2CCC(CCOc3ccc(-c4cc5c(ncn5C)c(C#N)n4)cc3C(F)(F)F)CC2)n1` has a concentration of 5.66 µM.

Molecular target: Cathepsin S (Mus musculus, UniProt O70370)
Sequence (O70370 whole entry): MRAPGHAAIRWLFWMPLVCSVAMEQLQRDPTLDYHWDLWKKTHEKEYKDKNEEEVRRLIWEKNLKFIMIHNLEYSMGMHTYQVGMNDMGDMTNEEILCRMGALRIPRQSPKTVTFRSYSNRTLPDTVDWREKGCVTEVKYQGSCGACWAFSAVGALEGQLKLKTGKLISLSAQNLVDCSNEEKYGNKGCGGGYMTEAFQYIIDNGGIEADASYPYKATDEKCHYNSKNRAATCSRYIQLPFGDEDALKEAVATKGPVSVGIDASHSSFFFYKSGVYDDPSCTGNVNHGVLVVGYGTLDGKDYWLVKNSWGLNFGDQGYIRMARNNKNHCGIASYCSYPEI
Assay: Inhibition of mouse cathepsin S
Settings: not given
For `Cn1cnc2c(C#N)nc(-c3ccc(OCCC4CCN(Cc5ncco5)CC4)c(C(F)(F)F)c3)cc21`, the IC50 was 1.6 nM.

System: not listed separately
Assay: Oral bioavailability in C57 mouse at 2 mg/kg, iv or 10 mg/kg, po
Assay type: ADME, organism-based
Settings: in vivo
Outline: (§1)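 Pharmacokinetics in male C57 mice, Sprague Dawley rats and Cynomolgus monkeys. Dosing was 2 mg/kg iv and 10 mg/kg po, with oral vehicle gelatin/mannitol. Parameters reported are clearance, Vss, Cmax and oral bioavailability (F %).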
Compound `Cn1cnc2c(C#N)nc(-c3ccc(OCCC4CCN(Cc5ncco5)CC4)c(C(F)(F)F)c3)cc21` has a bioavailability of 112%.

Molecular target: T1, Cathepsin L2 (Homo sapiens, UniProt O60911)
T1 sequence (O60911 whole entry): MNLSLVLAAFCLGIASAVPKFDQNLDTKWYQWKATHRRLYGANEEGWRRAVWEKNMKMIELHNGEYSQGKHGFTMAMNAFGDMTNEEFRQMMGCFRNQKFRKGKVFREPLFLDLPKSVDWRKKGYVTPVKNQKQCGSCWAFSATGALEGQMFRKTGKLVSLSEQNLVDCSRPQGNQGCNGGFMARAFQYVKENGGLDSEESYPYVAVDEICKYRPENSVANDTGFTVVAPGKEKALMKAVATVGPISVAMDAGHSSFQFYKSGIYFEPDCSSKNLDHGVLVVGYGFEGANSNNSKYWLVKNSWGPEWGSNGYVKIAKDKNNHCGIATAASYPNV
Assay: Inhibition of human cathepsin V
Settings: not given
Work on `Cn1cnc2c(C#N)nc(-c3ccc(OCCC4CCN(Cc5ncco5)CC4)c(C(F)(F)F)c3)cc21` yielded an IC50 greater than 10000 nM. `Cc1nnc(CN2CCC(CCOc3ccc(-c4cc5c(ncn5C)c(C#N)n4)cc3C(F)(F)F)CC2)o1` showed an IC50 greater than 10000 nM. In the case of `Cc1noc(CN2CCC(CCOc3ccc(-c4cc5c(ncn5C)c(C#N)n4)cc3C(F)(F)F)CC2)n1`, the IC50 is reported as greater than 10000 nM.

System: not listed separately
Assay: Cmax in Sprague-Dawley rat at 2 mg/kg, iv or 10 mg/kg, po
Assay type: ADME, organism-based
Settings: in vivo
Outline: as §1
`Cn1cnc2c(C#N)nc(-c3ccc(OCCC4CCN(Cc5ncco5)CC4)c(C(F)(F)F)c3)cc21` showed a Cmax of 9.64 ng/mL.

System: not listed separately
Assay: Clearance in C57 mouse at 2 mg/kg, iv or 10 mg/kg, po
Assay type: ADME, organism-based
Settings: in vivo
Outline: as §1
For `Cn1cnc2c(C#N)nc(-c3ccc(OCCC4CCN(Cc5ncco5)CC4)c(C(F)(F)F)c3)cc21`, the clearance was 13.9 mL/min/kg.

System: not listed separately
Assay: Cmax in cynomolgus monkey at 2 mg/kg, iv or 10 mg/kg, po
Assay type: ADME, organism-based, Macaca fascicularis
Settings: in vivo
Outline: as §1
With `Cn1cnc2c(C#N)nc(-c3ccc(OCCC4CCN(Cc5ncco5)CC4)c(C(F)(F)F)c3)cc21` the Cmax was 234 ng/mL.

System: not listed separately
Assay: Cmax in C57 mouse at 2 mg/kg, iv or 10 mg/kg, po
Assay type: ADME, organism-based
Settings: in vivo
Outline: as §1
With `Cn1cnc2c(C#N)nc(-c3ccc(OCCC4CCN(Cc5ncco5)CC4)c(C(F)(F)F)c3)cc21` the Cmax was 3160 ng/mL.

Molecular target: T2, Cathepsin K (Homo sapiens, UniProt P43235)
T2 sequence (P43235 whole entry): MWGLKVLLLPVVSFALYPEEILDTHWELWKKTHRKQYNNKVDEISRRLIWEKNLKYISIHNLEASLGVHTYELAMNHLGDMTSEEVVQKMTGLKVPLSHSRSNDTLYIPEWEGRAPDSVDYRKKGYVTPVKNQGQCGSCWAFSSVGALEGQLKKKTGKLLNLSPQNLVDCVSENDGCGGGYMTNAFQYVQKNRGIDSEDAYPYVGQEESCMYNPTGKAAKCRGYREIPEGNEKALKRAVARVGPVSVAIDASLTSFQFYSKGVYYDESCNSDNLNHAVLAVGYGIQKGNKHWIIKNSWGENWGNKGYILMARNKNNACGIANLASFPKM
Assay: Inhibition of human cathepsin K
Settings: not given
In the case of `Cn1cnc2c(C#N)nc(-c3ccc(OCCC4CCN(Cc5ncco5)CC4)c(C(F)(F)F)c3)cc21`, the IC50 is reported as 708 nM. For `Cc1nnc(CN2CCC(CCOc3ccc(-c4cc5c(ncn5C)c(C#N)n4)cc3C(F)(F)F)CC2)o1`, the IC50 was 813 nM. For `Cc1noc(CN2CCC(CCOc3ccc(-c4cc5c(ncn5C)c(C#N)n4)cc3C(F)(F)F)CC2)n1`, the IC50 was 1150 nM.

Molecular target: Procathepsin L (Homo sapiens, UniProt P07711)
Sequence (P07711 whole entry): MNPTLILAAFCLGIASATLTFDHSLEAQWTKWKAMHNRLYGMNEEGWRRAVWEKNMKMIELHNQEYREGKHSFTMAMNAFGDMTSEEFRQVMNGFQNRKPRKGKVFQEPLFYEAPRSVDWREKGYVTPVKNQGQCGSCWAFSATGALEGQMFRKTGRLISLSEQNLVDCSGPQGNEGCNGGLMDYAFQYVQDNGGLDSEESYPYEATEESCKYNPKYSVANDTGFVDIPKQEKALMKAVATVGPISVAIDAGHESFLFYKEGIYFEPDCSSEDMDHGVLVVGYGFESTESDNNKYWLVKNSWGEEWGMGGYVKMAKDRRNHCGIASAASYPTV
Assay: Inhibition of human cathepsin L
Settings: not given
`Cn1cnc2c(C#N)nc(-c3ccc(OCCC4CCN(Cc5ncco5)CC4)c(C(F)(F)F)c3)cc21` gave an IC50 greater than 10000 nM. In the case of `Cc1nnc(CN2CCC(CCOc3ccc(-c4cc5c(ncn5C)c(C#N)n4)cc3C(F)(F)F)CC2)o1`, the IC50 is reported as greater than 10000 nM. For `Cc1noc(CN2CCC(CCOc3ccc(-c4cc5c(ncn5C)c(C#N)n4)cc3C(F)(F)F)CC2)n1`, the IC50 was greater than 10000 nM.

System: Spleen
Assay: Drug level in C57BI/6 mouse spleen at 30 mg/kg, po
Assay type: ADME, organism-based
Design: dose 30 mg/kg, route oral
Settings: in vivo, read-out: Drug uptake
With `Cn1cnc2c(C#N)nc(-c3ccc(OCCC4CCN(Cc5ncco5)CC4)c(C(F)(F)F)c3)cc21` the concentration was 12.5 µM. Work on `Cc1nnc(CN2CCC(CCOc3ccc(-c4cc5c(ncn5C)c(C#N)n4)cc3C(F)(F)F)CC2)o1` yielded a concentration of 18.2 µM. `Cc1noc(CN2CCC(CCOc3ccc(-c4cc5c(ncn5C)c(C#N)n4)cc3C(F)(F)F)CC2)n1` gave a concentration of 4.09 µM.

System: not listed separately
Assay: Oral bioavailability in Sprague-Dawley rat at 2 mg/kg, iv or 10 mg/kg, po
Assay type: ADME, organism-based
Settings: in vivo
Outline: as §1
In the case of `Cn1cnc2c(C#N)nc(-c3ccc(OCCC4CCN(Cc5ncco5)CC4)c(C(F)(F)F)c3)cc21`, the bioavailability is reported as 3.6%.

Molecular target: T3, Cathepsin S (Homo sapiens, UniProt P25774)
T3 sequence (P25774 whole entry): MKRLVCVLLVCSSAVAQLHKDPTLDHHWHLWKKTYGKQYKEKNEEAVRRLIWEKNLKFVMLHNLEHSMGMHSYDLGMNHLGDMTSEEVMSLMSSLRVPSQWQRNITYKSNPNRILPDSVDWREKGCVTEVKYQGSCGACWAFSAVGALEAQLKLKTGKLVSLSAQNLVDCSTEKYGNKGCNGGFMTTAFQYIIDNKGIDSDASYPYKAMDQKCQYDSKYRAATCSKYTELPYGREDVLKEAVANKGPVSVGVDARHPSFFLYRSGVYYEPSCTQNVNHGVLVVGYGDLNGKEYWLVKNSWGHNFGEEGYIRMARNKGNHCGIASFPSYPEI
Assay: Inhibition of cathepsin S in human JY cells assessed as accumulation of lip10 by Western blot analysis
Assay type: cell-based
Settings: not given
Work on `Cn1cnc2c(C#N)nc(-c3ccc(OCCC4CCN(Cc5ncco5)CC4)c(C(F)(F)F)c3)cc21` yielded an IC50 of 39 nM. `Cc1nnc(CN2CCC(CCOc3ccc(-c4cc5c(ncn5C)c(C#N)n4)cc3C(F)(F)F)CC2)o1` showed an IC50 of 123 nM. With `Cc1noc(CN2CCC(CCOc3ccc(-c4cc5c(ncn5C)c(C#N)n4)cc3C(F)(F)F)CC2)n1` the IC50 was 294 nM.

System: not listed separately
Assay: Clearance in cynomolgus monkey at 2 mg/kg, iv or 10 mg/kg, po
Assay type: ADME, organism-based, Macaca fascicularis
Settings: in vivo
Outline: as §1
Compound `Cn1cnc2c(C#N)nc(-c3ccc(OCCC4CCN(Cc5ncco5)CC4)c(C(F)(F)F)c3)cc21` has a clearance of 10 mL/min/kg.

System: not listed separately
Assay: Volume of distribution at steady state in cynomolgus monkey at 2 mg/kg, iv or 10 mg/kg, po
Assay type: ADME, organism-based, Macaca fascicularis
Settings: in vivo, read-out: Vdss
Outline: as §1
With `Cn1cnc2c(C#N)nc(-c3ccc(OCCC4CCN(Cc5ncco5)CC4)c(C(F)(F)F)c3)cc21` the Vd was 0.6 L/kg.

System: not listed separately
Assay: Clearance in Sprague-Dawley rat at 2 mg/kg, iv or 10 mg/kg, po
Assay type: ADME, organism-based
Settings: in vivo
Outline: as §1
Work on `Cn1cnc2c(C#N)nc(-c3ccc(OCCC4CCN(Cc5ncco5)CC4)c(C(F)(F)F)c3)cc21` yielded a clearance of 73.8 mL/min/kg.

Molecular target: Cathepsin B (Homo sapiens, UniProt P07858)
Assay: Inhibition of human cathepsin B
Settings: not given
In the case of `Cn1cnc2c(C#N)nc(-c3ccc(OCCC4CCN(Cc5ncco5)CC4)c(C(F)(F)F)c3)cc21`, the IC50 is reported as greater than 10000 nM. Work on `Cc1nnc(CN2CCC(CCOc3ccc(-c4cc5c(ncn5C)c(C#N)n4)cc3C(F)(F)F)CC2)o1` yielded an IC50 greater than 10000 nM. In the case of `Cc1noc(CN2CCC(CCOc3ccc(-c4cc5c(ncn5C)c(C#N)n4)cc3C(F)(F)F)CC2)n1`, the IC50 is reported as greater than 10000 nM.

System: not listed separately
Assay: Volume of distribution at steady state in C57 mouse at 2 mg/kg, iv or 10 mg/kg, po
Assay type: ADME, organism-based
Settings: in vivo, read-out: Vdss
Outline: as §1
`Cn1cnc2c(C#N)nc(-c3ccc(OCCC4CCN(Cc5ncco5)CC4)c(C(F)(F)F)c3)cc21` showed a Vd of 1.48 L/kg.

System: not listed separately
Assay: Ratio of drug level in spleen to plasma in C57BI/6 mouse at 30 mg/kg, po
Assay type: ADME, organism-based
Design: dose 30 mg/kg, route oral
Settings: not given
Outline: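 HCl salt given by oral gavage at 30 mg/kg in 0.5% gelatin, 5% mannitol in water to C57Bl/6 mice of 18–25 g. Blood and spleen collected 2 h after dosing and total compound level measured in each. Ratio taken as total spleen over total plasma concentration.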
`Cn1cnc2c(C#N)nc(-c3ccc(OCCC4CCN(Cc5ncco5)CC4)c(C(F)(F)F)c3)cc21` showed a Kp of 1.9. `Cc1nnc(CN2CCC(CCOc3ccc(-c4cc5c(ncn5C)c(C#N)n4)cc3C(F)(F)F)CC2)o1` gave a Kp of 2.9. For `Cc1noc(CN2CCC(CCOc3ccc(-c4cc5c(ncn5C)c(C#N)n4)cc3C(F)(F)F)CC2)n1`, the Kp was 0.7.

System: not listed separately
Assay: Volume of distribution at steady state in Sprague-Dawley rat at 2 mg/kg, iv or 10 mg/kg, po
Assay type: ADME, organism-based
Settings: in vivo, read-out: Vdss
Outline: as §1
With `Cn1cnc2c(C#N)nc(-c3ccc(OCCC4CCN(Cc5ncco5)CC4)c(C(F)(F)F)c3)cc21` the Vd was 2.43 L/kg.

System: not listed separately
Assay: Dissociation constant, pKa of the compound
Assay type: physicochemical
Settings: not given
For `Cn1cnc2c(C#N)nc(-c3ccc(OCCC4CCN(Cc5ncco5)CC4)c(C(F)(F)F)c3)cc21`, the pKa was 6.3. With `Cc1nnc(CN2CCC(CCOc3ccc(-c4cc5c(ncn5C)c(C#N)n4)cc3C(F)(F)F)CC2)o1` the pKa was 5.6. In the case of `Cc1noc(CN2CCC(CCOc3ccc(-c4cc5c(ncn5C)c(C#N)n4)cc3C(F)(F)F)CC2)n1`, the pKa is reported as 5.3.

System: not listed separately
Assay: Oral bioavailability in cynomolgus monkey at 2 mg/kg, iv or 10 mg/kg, po
Assay type: ADME, organism-based, Macaca fascicularis
Settings: in vivo
Outline: as §1
Compound `Cn1cnc2c(C#N)nc(-c3ccc(OCCC4CCN(Cc5ncco5)CC4)c(C(F)(F)F)c3)cc21` has a bioavailability of 9%.

Molecular target: T3, Cathepsin S
Assay: Inhibition of human cathepsin S
Settings: not given
With `Cn1cnc2c(C#N)nc(-c3ccc(OCCC4CCN(Cc5ncco5)CC4)c(C(F)(F)F)c3)cc21` the IC50 was 7.9 nM. For `Cc1nnc(CN2CCC(CCOc3ccc(-c4cc5c(ncn5C)c(C#N)n4)cc3C(F)(F)F)CC2)o1`, the IC50 was 14.1 nM. `Cc1noc(CN2CCC(CCOc3ccc(-c4cc5c(ncn5C)c(C#N)n4)cc3C(F)(F)F)CC2)n1` showed an IC50 of 18.6 nM.
